Compound activity deposited in PubChem by several laboratories.
Many of the other results were omitted from the sample, so hits are more common in it than they were.
CHOP inh – inhibitors of CHOP promoter induction, primary screen, cell-based, unfolded protein response, luciferase reporter. inhibition, % at 10 µM. 220,000 compounds, 3.8% hits. AID 2732, 2010. CHO-K1 CHOP-promoter luciferase, tunicamycin-induced, 15-18 h;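 active = compounds that reduced the stress-induced luciferase reporter signal by more than about 70% of percent inhibition, limit read from the data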;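 also: 0% = tunicamycin plus vehicle and 100% = wells without tunicamycin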
Beta2AR agonist – beta2AR agonists driving receptor internalization, primary screen, cell-based, FAP fluorogen, flow cytometry; Beta-2 adrenergic receptor (Homo sapiens), P07550; Am2.2-beta2AR cells; response, % (concentration not given with the values); 340,000 compounds, 0.43% hits; AID 504454, 2011;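 active = response above a set limit, near 3 SD of response in nonfluorescent compounds, cut at about 42% in these data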
Target sequence (P07550 whole entry, looked up): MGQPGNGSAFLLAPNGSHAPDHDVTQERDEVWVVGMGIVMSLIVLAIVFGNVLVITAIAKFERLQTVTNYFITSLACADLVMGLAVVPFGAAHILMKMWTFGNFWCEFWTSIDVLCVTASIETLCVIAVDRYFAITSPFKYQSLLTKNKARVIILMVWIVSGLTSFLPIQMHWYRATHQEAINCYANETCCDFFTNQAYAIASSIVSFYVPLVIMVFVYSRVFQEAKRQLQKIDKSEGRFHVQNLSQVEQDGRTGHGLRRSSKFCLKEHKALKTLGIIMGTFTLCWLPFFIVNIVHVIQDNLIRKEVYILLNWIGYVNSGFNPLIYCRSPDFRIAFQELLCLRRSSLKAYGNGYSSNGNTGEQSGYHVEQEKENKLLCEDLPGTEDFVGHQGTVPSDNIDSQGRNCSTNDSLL
p-CIP stab down – p/CIP-EGFP fusion destabilizers, primary screen, fluorescence, F442A cells; 16 h; AID 1984, 2009; decrease of EGFP signal, % at 10 µM; 290,000 compounds, 0.01% hits;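 active = EGFP signal decrease of at least 30% at 10 µM or well 3 SD below plate mean, unless failing retest; inactive = the rest, including hits failing retest or dose response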
Dynein transport – inhibitors of GR-EGFP nuclear translocation, primary screen, dynein cargo transport inhibitor project, imaging, high-content, 3617.4 mouse cells; test concentration mostly 20 µM; stimulated with dexamethasone, 1 µM; hits give low values; z-score, hits read low; 220,000 compounds, 0.47% hits;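 active = plate z-score of nuclear minus cytoplasmic receptor signal below a set negative limit, without overly bright fluorescence or cell loss, cut at about -3.5 in these data, passing the limit was not always enough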;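 also: z-score of nuclear minus cytoplasmic ring GR-EGFP intensity difference per well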
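Also added – dexamethasone, 1.0 µM final · Buffer or medium – tet-free, stripped-serum medium · Schedule – induction 48 h, compound 1 h, agonist 30 min · Detection – formaldehyde fixation, Hoechst nuclear stain, 10x automated fluorescence imaging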
UPR XBP1 act – activators of adaptive XBP1 UPR arm, primary screen, cell-based, CHO-XBP1 luciferase reporter, luminescence, uHTS. activation, % at 20 µM. 330,000 compounds, 0.33% hits. IRE1-XBP1 UPR activation; percent of tunicamycin response, DMSO as zero;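 active = versus positive control, 20 µM dose yields 30% or more activation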;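 also: 100% = tunicamycin at 10 µg/mL and 0% = DMSO only wells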
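Assay system: CHO-XBP1 luciferase reporter cells; Schedule: 6 h treatment, 37 °C; Detection: glow luminescence from Steady-Glo reagent; Benchmarks: high control tunicamycin 10 µg/mL final, low control DMSO vehicle only.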
CHOP UPR activ – activators of apoptotic CHOP UPR arm, primary screen, cell-based, CHO-CHOP luciferase reporter, luminescence, uHTS. UPR activation; percent of tunicamycin response over DMSO baseline. 330,000 compounds, 0.34% hits. activation, % at 10 µM;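 active = at 10 µM dose, activation of 40% or more, normalized to positive control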;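 also: 100% = tunicamycin at 10 µg/mL and 0% = DMSO alone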
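System: CHO-CHOP luciferase reporter cell line; amount: 500 cells/well; buffer or medium: F12 medium containing 10% fetal bovine serum; incubation: 6 h compound exposure at 37 °C after overnight seeding; measured by: luciferase luminescence after 10 min with Steady-Glo reagent; evaluation: % reporter activation, DMSO baseline versus tunicamycin full activation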
The depositor's hits bear a star; i = inactive; / = not tested or not shown.

SMILES	CHOP inh	Beta2AR agonist	p-CIP stab down	Dynein transport	UPR XBP1 act	CHOP UPR activ
NC(=O)c1c(NC(=O)C2COc3ccccc3O2)sc2c1CCN(Cc1ccccc1)C2 (stereo unspecified)	79*	3	-15	1	2	7
N#Cc1c(N)n(CCc2ccc(F)cc2)c2nc3ccccc3nc12	71*	5	-7	-0.8	-5	3
Cc1ccc(C(=O)Nc2ccccc2C(=O)N2CC3(C)CC2CC(C)(C)C3)cc1 (stereo unspecified)	93*	13	-6	2.4	-2	-2
O=C(CC1S/C(=N/N=C/c2ccco2)NC1=O)Nc1cccc(Cl)c1Cl (stereo unspecified)	94*	3	4	-0.94	-2	1
CCCC(=O)c1ccc(N2CCN(C(=O)c3ccc(Br)cc3)CC2)c(F)c1	73*	-9	-5	-0.75	-2	0
c1cncc(-c2cn(C[C@H]3CC[C@H](Cn4cc(-c5cccnc5)nn4)O3)nn2)c1	/	2	/	/	1	3
Cc1ccc(SCC2(O)CCN(S(=O)(=O)c3ccc(Cl)cc3)CC2)cc1	81*	-1	-8	1	0	-1
COc1ccc(OCC(=O)OCC(=O)NC2CCCCC2C)cc1 (stereo unspecified)	/	0	/	/	1	1
Cc1ccc(S(=O)(=O)Nc2ccc(C(OC(=O)c3ccccc3[N+](=O)[O-])(C(F)(F)F)C(F)(F)F)cc2)cc1	76*	6	-10	-0.79	-1	4
CC(C)c1nc(SCC(=O)c2ccc(F)cc2)c2ccccc2n1	84*	-7	-15	-0.25	6	-1
O=C1NC(=O)C(c2ccccc2)(c2ccccn2)N1 (stereo unspecified)	/	-2	/	/	/	/
C(=N\Nc1nc(Nc2ccccc2)nc(Nc2ccccc2)n1)/c1ccncc1	32	1	-12	-1	3	0
CCN(CC)c1ccc(C2C3CCCCC3(O)CCN2CC(=O)N2CCCCC2)cc1 (stereo unspecified)	7	5	-14	-0.11	4	-2
Cc1cc(C(=O)N2CCC(Cc3ccccc3)CC2)c(C)o1	/	8	3	/	-1	-3
CC(=O)c1sc(Nc2nc3cc4c(cc3s2)OCO4)nc1C	-37	-4	-13	-1.1	/	/
COc1cc(C(=O)NC(=S)Nc2ccc(N3CCCC3)cc2)cc(OC)c1OC	75*	0	-22	2.6	0	1
CC1CC(C)CN(CCOc2cccc(Cl)c2Cl)C1 (stereo unspecified)	73*	5	-7	0.58	1	1
CCN(CC(=O)Nc1ccccc1Br)C1CCCCC1	73*	1	-9	1.2	1	1
O=C(CSc1nc(-c2ccccc2)cc(C(F)(F)F)n1)NCc1cccs1	82*	-22	-15	0.74	2	-1
Cc1ccc(SCC(=O)OCC(=O)NCCc2ccccc2)cc1	/	4	/	/	-1	2
CCc1nc2ccccc2c(C(=O)OCC(=O)Nc2cccc(S(=O)(=O)N3CCOCC3)c2)c1C	31	23	-10	-0.89	8	3
CC(C)Oc1ccc(/C=N/NC(=O)C(CSCc2ccccc2)NC(=O)c2ccc([N+](=O)[O-])cc2)cc1 (stereo unspecified)	76*	-4	6	0.36	0	3
CCN(CC)CCOc1ccc(Br)cc1	6	3	-6	0.58	-1	0
COc1cc(/C=C2/C(=O)ON=C2c2ccccc2)ccc1O	67	42*	-4	-2.1	8	21
CCC(C(=O)OCC(=O)NC(=O)NC(C)(C)C)c1ccccc1 (stereo unspecified)	76*	-1	-7	-1.5	-2	-1
SMILES	CHOP inh	Beta2AR agonist	p-CIP stab down	Dynein transport	UPR XBP1 act	CHOP UPR activ
CCOC(=O)c1c(NC(=O)C2=C(C)NC(=S)NC2c2ccc(C)cc2)sc(C)c1C (stereo unspecified)	74*	-6	-21	-0.043	2	6
Cc1ccc(C)c(Nc2cc(C)nc(-c3ccccc3O)n2)c1	/	-4	10	/	-4	0
CCOC(=O)COc1ccc(Br)cc1/C=C1\SC(N)=NC1=O	/	28	10	/	-5	1
Cc1cccc2c1N(CCCOc1ccccc1)C(=O)C2=O	23	7	-4	-0.73	2	0
CCOC(=O)N1CCC(NC(=O)C2CCCN(Cc3nc(-c4cccc(Cl)c4)oc3C)C2)CC1 (stereo unspecified)	85*	-5	-14	-0.56	-4	8
Cc1nn(Cc2ccccc2Cl)c2sc(C(=O)Nc3nccs3)cc12	84*	-1	3	0.31	5	-2
Cc1ccc(SCCNC(=S)Nc2ccccc2)cc1	66	-6	7	-1.4	4	-3
CCc1nc(Nc2ccccc2)c2oc3ccccc3c2n1	72*	-4	-8	-0.81	2	-2
O=C(O)CSc1nc(-c2ccc(Cl)cc2)nc2c1oc1ccccc12	74*	2	8	-0.96	/	/
COc1ccc(C(=O)/C=C/Nc2ccc(S(=O)(=O)Nc3nc(C)cc(C)n3)cc2)cc1OC	36	0	-1	-0.2	-2	0
Cc1ccc2cc(C)c(SCC(=O)Nc3cc(C)on3)nc2c1	/	1	0	/	2	-1
Brc1ccc(Oc2nsnc2N2CCOCC2)cc1	84*	16	0	-0.28	-2	1
Fc1ccccc1N1CC(c2ccccc2)C(c2cccs2)=N1 (stereo unspecified)	71*	-1	1	-0.46	-2	1
Cc1cccc(CS(=O)(=O)c2ncc(Cl)c(C(=O)Nc3c(C)cccc3C)n2)c1	/	30	-19	/	-2	26
COc1ccc(C(=O)NC(=S)Nc2ccc(N3CCCC3)cc2)cc1	4	-2	-5	0.12	-3	0
O=[N+]([O-])c1cccc(/C=N/Nc2nnc(-c3ccccc3)c(-c3ccccc3)n2)c1	20	2	11	-0.73	1	2
O=C(CSc1ccccc1)NC1CCCCCC1	/	1	-10	/	-7	1
CCN=C1NN=C(c2cc(C)n(CCc3ccccc3)c2C)CS1	16	10	8	-1.1	/	/
O=C(Nc1cccc(Cl)c1)Nc1cccc(Cl)c1	16	-3	-4	1.1	5	16
COc1ccccc1NC(=O)C1CCCN(S(=O)(=O)c2ccccc2)C1 (stereo unspecified)	/	10	6	/	1	2
CCc1ccc2c(Cl)c(C(=O)N/N=C/c3c[nH]c4ccccc34)sc2c1	71*	-1	0	-0.29	-3	5
Cc1ccc(C(=O)CNc2cccc(Cl)c2)cc1	-39	-2	1	1.1	2	3
